Assay results from ChEMBL document CHEMBL4382192, “Discovery of a potent dual ALK and EGFR T790M inhibitor” (Eur J Med Chem, 2017).

Experiments:
[1] = target: Activin receptor type-2A (Homo sapiens) (UniProt P27037); assay: Binding affinity to wild-type human ACVR2A (V171 to T499 residues) expressed in bacterial expression system assessed as residual binding level at 1 uM by Kinomescan method relative to control
[2] = target: Casein kinase I isoform gamma-1 (Homo sapiens) (UniProt Q9HCP0); assay: Binding affinity to wild-type human partial length CSNK1G1 (T15 to S353 residues) expressed in bacterial expression system assessed as residual binding level at 1 uM by Kinomescan method relative to control
[3] = target: Ephrin type-B receptor 3 (Homo sapiens) (UniProt P54753); assay: Binding affinity to wild-type human partial length EPHB3 (Q599 to T928 residues) expressed in bacterial expression system assessed as residual binding level at 1 uM by Kinomescan method relative to control
Sequence of Ephrin type-B receptor 3 (Homo sapiens) (P54753 whole entry, the tested form may be a part): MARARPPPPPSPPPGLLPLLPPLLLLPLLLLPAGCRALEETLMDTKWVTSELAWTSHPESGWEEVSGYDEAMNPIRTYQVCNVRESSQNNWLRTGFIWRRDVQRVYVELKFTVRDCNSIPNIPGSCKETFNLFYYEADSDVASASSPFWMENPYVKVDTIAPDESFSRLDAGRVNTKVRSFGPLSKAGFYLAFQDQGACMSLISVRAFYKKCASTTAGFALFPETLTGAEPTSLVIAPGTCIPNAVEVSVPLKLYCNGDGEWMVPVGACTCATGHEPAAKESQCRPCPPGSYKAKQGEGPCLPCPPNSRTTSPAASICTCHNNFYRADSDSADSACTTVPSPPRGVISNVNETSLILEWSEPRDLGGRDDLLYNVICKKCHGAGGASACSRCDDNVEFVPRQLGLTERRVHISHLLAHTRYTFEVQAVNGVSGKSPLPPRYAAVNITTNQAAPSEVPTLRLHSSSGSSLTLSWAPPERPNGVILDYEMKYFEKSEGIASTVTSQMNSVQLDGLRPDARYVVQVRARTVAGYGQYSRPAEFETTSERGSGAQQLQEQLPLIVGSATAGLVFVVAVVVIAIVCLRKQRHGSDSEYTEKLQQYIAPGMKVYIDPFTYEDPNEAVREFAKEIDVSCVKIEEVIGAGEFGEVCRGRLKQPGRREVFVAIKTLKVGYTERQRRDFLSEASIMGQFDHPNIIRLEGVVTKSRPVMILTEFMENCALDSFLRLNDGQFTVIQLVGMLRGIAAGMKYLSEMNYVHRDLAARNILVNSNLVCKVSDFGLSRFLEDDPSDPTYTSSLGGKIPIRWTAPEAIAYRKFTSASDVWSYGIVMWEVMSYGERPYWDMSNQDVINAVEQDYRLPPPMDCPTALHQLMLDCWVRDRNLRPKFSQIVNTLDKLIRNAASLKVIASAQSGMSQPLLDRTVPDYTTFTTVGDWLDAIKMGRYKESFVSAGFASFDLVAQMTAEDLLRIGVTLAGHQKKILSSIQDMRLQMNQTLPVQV

[4] = system: Fibroblast growth factor receptor 3 (Homo sapiens), P22607 [G697C]; assay: Binding affinity to human partial length FGFR3 G697C mutant (R442 to S771 residues) expressed in bacterial expression system assessed as residual binding level at 1 uM by Kinomescan method relative to control
In short: (§1)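 Kinome-wide selectivity panel run by the KINOMEscan method, with the test compound at a single concentration of 1 μM. Wild-type and mutant kinases were profiled in the same screen.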

[5] = target: Cyclin-G-associated kinase (Homo sapiens) (UniProt O14976); assay: Binding affinity to wild-type human partial length GAK (G13 to Y338 residues) expressed in bacterial expression system assessed as residual binding level at 1 uM by Kinomescan method relative to control
[6] = target: Rhodopsin kinase GRK1 (Homo sapiens) (UniProt Q15835); assay: Binding affinity to wild-type human full length GRK1 (M1 to S563 residues) expressed in mammalian expression system assessed as residual binding level at 1 uM by Kinomescan method relative to control
Sequence of Rhodopsin kinase GRK1 (Homo sapiens) (Q15835 whole entry, the tested form may be a part): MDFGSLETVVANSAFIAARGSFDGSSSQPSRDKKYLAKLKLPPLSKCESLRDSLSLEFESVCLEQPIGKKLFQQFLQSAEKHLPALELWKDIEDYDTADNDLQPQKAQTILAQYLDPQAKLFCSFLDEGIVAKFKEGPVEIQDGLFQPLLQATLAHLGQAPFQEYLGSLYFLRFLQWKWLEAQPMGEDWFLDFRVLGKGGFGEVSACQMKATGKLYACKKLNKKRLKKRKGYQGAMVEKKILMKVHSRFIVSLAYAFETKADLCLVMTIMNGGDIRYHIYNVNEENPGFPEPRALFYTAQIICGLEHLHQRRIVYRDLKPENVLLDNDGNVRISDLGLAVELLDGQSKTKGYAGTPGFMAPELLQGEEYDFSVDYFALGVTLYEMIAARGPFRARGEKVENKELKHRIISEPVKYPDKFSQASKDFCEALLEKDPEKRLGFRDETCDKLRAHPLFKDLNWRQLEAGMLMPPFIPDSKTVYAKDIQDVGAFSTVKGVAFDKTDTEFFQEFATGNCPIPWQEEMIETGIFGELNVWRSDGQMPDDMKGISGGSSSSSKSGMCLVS
In short: (§2)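 Single-point kinome-wide KINOMEscan binding panel, test compound at 1 μM, run by the provider's standard protocol.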

[7] = target: G protein-coupled receptor kinase 3 (Homo sapiens) (UniProt P35626); assay: Binding affinity to wild-type human full length GRK3 (M1 to L688 residues) expressed in mammalian expression system assessed as residual binding level at 1 uM by Kinomescan method relative to control; in short: as §2
[8] = system: Mast/stem cell growth factor receptor Kit (Homo sapiens), P10721 [V559D]; assay: Binding affinity to human partial length KIT V559D mutant (Y545 to D952 residues) expressed in bacterial expression system assessed as residual binding level at 1 uM by Kinomescan method relative to control; in short: as §1
[9] = target: MAP/microtubule affinity-regulating kinase 3 (Homo sapiens) (UniProt P27448); assay: Binding affinity to wild-type human full length MARK3 (M1 to L729 residues) expressed in bacterial expression system assessed as residual binding level at 1 uM by Kinomescan method relative to control; in short: as §2
[10] = target: Maternal embryonic leucine zipper kinase (Homo sapiens) (UniProt Q14680); assay: Binding affinity to wild-type human full length MELK (M1 to V651 residues) expressed in bacterial expression system assessed as residual binding level at 1 uM by Kinomescan method relative to control; in short: as §2
[11] = target: Myosin light chain kinase (Homo sapiens) (UniProt Q32MK0); assay: Binding affinity to wild-type human partial length MLCK (D488 to K800 residues) expressed in bacterial expression system assessed as residual binding level at 1 uM by Kinomescan method relative to control
Sequence of Myosin light chain kinase (Homo sapiens) (Q32MK0 whole entry, the tested form may be a part): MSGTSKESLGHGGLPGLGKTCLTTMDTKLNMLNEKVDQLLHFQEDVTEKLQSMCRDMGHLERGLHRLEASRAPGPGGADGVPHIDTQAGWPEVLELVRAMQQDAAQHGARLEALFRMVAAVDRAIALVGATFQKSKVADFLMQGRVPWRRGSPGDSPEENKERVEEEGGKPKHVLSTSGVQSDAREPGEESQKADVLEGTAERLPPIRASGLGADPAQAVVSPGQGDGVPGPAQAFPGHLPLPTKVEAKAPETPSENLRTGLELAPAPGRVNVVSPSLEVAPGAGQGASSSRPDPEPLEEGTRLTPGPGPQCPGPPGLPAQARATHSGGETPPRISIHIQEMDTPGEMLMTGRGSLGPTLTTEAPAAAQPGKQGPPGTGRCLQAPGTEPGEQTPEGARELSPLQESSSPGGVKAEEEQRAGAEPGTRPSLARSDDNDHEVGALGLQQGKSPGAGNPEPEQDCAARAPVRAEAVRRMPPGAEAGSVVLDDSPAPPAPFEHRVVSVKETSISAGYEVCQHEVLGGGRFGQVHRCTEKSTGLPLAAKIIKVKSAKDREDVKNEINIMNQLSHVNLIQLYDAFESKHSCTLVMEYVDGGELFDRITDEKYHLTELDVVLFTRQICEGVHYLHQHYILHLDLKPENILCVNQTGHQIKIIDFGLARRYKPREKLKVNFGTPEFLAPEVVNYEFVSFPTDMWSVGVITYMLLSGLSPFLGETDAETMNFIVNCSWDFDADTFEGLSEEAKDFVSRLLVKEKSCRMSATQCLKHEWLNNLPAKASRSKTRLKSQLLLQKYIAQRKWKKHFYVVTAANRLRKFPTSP

[12] = target: Serine/threonine-protein kinase MRCK alpha (Homo sapiens) (UniProt Q5VT25); assay: Binding affinity to wild-type human partial length MRCKA (L57 to V418 residues) expressed in bacterial expression system assessed as residual binding level at 1 uM by Kinomescan method relative to control
Sequence of Serine/threonine-protein kinase MRCK alpha (Homo sapiens) (Q5VT25 whole entry, the tested form may be a part): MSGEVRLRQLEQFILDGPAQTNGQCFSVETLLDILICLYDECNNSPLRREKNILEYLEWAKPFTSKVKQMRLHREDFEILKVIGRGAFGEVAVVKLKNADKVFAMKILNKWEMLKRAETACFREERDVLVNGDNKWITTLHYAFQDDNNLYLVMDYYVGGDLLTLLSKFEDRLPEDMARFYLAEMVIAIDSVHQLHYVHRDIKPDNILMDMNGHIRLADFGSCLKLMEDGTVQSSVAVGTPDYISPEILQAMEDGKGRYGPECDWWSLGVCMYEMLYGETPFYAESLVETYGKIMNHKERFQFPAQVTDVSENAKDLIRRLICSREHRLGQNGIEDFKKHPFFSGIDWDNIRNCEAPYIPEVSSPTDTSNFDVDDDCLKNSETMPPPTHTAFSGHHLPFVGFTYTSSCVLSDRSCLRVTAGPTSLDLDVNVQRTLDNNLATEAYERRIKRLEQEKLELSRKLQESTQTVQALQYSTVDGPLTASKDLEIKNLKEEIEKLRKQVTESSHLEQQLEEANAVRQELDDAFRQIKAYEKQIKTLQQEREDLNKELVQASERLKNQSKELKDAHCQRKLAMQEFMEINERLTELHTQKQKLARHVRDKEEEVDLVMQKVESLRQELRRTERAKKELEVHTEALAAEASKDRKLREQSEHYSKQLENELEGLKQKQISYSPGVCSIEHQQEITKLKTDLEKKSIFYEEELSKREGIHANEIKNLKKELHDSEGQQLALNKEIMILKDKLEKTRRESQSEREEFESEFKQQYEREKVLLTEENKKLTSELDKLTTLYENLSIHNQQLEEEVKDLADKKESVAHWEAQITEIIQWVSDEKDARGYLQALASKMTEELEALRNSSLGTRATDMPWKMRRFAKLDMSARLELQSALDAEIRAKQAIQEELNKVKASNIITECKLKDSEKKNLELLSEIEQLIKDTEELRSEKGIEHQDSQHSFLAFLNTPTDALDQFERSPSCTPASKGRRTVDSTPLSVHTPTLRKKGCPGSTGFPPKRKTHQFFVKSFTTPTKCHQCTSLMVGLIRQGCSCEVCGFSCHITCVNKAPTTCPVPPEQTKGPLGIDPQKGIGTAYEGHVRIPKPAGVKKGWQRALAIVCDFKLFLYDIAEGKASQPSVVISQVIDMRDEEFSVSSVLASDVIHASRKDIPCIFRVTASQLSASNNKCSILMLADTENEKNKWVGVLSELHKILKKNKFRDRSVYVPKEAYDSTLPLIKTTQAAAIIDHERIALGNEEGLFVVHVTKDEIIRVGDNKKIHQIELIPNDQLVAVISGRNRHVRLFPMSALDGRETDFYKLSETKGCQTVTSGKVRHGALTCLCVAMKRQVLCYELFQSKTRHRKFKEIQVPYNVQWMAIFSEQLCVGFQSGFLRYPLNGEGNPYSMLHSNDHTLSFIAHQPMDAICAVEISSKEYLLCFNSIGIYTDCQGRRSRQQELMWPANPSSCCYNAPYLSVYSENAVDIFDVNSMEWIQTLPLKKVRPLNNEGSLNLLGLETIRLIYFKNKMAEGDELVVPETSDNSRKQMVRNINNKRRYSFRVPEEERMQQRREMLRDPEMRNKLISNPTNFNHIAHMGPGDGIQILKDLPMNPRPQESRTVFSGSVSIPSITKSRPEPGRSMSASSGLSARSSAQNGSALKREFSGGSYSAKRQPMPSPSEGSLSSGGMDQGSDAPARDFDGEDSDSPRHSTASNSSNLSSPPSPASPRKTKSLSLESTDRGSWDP

[13] = target: Mitogen-activated protein kinase 11 (Homo sapiens) (UniProt Q15759); assay: Binding affinity to wild-type human full length p38-beta (M1 to Q364 residues) expressed in bacterial expression system assessed as residual binding level at 1 uM by Kinomescan method relative to control
Sequence of Mitogen-activated protein kinase 11 (Homo sapiens) (Q15759 whole entry, the tested form may be a part): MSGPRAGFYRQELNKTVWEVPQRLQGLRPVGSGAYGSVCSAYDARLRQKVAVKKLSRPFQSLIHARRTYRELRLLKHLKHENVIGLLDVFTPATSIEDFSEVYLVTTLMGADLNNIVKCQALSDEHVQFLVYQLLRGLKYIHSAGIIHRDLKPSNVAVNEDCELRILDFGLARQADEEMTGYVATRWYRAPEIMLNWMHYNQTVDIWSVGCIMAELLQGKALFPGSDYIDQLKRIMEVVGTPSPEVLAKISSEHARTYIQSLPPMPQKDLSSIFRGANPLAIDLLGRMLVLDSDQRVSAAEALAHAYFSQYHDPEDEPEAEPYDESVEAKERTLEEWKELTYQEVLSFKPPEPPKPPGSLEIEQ

[14] = target: Cyclin-dependent kinase 15 (Homo sapiens) (UniProt Q96Q40); assay: Binding affinity to wild-type human full length PFTAIRE2 (M1 to W384 residues) expressed in bacterial expression system assessed as residual binding level at 1 uM by Kinomescan method relative to control; in short: as §2
[15] = target: Phosphatidylinositol 4-phosphate 5-kinase type-1 alpha (Homo sapiens) (UniProt Q99755); assay: Binding affinity to wild-type human full length PIP5K1A (M1 to H562 residues) expressed in bacterial expression system assessed as residual binding level at 1 uM by Kinomescan method relative to control
[16] = target: Testis-specific serine/threonine-protein kinase 1 (Homo sapiens) (UniProt Q9BXA7); assay: Binding affinity to wild-type human full length TSSK1B (M1 to Q367 residues) expressed in bacterial expression system assessed as residual binding level at 1 uM by Kinomescan method relative to control
[17] = target: Serine/threonine-protein kinase ULK2 (Homo sapiens) (UniProt Q8IYT8); assay: Binding affinity to wild-type human partial length ULK2 (M1 to S301 residues) expressed in mammalian expression system assessed as residual binding level at 1 uM by Kinomescan method relative to control

Sequence of Activin receptor type-2A (Homo sapiens) (P27037 whole entry, the tested form may be a part, canonical isoform): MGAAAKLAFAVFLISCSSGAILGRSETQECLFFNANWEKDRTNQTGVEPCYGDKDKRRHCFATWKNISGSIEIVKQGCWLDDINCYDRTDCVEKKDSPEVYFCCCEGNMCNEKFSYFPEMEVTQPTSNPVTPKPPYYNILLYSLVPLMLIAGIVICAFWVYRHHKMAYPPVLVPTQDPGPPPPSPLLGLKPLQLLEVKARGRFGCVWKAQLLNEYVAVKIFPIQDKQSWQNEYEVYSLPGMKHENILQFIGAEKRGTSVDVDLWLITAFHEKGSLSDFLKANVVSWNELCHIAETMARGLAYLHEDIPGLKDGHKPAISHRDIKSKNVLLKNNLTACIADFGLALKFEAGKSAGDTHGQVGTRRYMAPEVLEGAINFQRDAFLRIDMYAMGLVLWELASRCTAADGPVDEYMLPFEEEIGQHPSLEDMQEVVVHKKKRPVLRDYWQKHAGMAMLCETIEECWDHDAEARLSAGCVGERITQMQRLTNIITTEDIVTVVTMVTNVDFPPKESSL

For `C=CC(=O)Nc1cc(Nc2ncc(Cl)c(Nc3ccccc3S(=O)(=O)C(C)C)n2)c(OC)cc1N(C)CCN(C)C`, the Activity [1] was 96%, the Activity [2] was 74% and the Activity [3] was 63%. It also gave an Activity [4] of 15%, an Activity [5] of 29% and an Activity [6] of 28%. For the same molecule, the Activity [7] was 100%, the Activity [8] was 31% and the Activity [9] was 33%. The Activity [10] was 54%, the Activity [11] was 100% and the Activity [12] was 97%. It also gave an Activity [13] of 96%, an Activity [14] of 90% and an Activity [15] of 91%. For the same molecule, the Activity [16] was 12% and the Activity [17] was 4.3%.
